From PMC9444296 (Investigative Radiology, 2022)
“Also recorded” adds a separate entry of the source.

Experiments:
[1] = biological target: EDB protein fragment (Homo sapiens, UniProt P02751); test: Binding affinity by surface plasmon resonance; conditions: read-out: average binding affinity (Kd); SPR, n = 4
In short: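 EDB protein fragment desalted into 10 mM PBS pH 7.4, then amine-coupled to a CM5 chip active cell (25 μg/mL in 10 mM acetate pH 4.5, 3 min at 10 μL/min, about 1500 RU). Both cells were ethanolamine-blocked (pH 8.5, 7 min). Test compound (1.0 mM stock in 0.05% Tween-20/10 mM PBS pH 7.4 running buffer) was injected at varying concentrations for 120 s at 50 μL/min, with 5 min dissociation. Kd came from instrument evaluation software.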

[2] = Plasma protein binding, rat plasma; type: in vitro ADME; conditions: 37°C, 3 min, 10 kDa ultrafiltration, Gd by ICP-OES, n = 4
In short: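 Test compound at 50, 80 or 110 μM was incubated with human, dog or rat plasma (alongside HSA 40 mg/mL and PBS) at 37°C for 3 min. Mixtures were kept overnight and centrifuged to remove insolubles. Gd was measured by ICP-OES, and the binding ratio was taken as bound over total concentration.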

[3] = Plasma stability, dog plasma; type: in vitro ADME; conditions: 0.5 mM, 37°C, HPLC; for average remaining percentage of intact MT218: n = 2
In short: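 Test compound at 0.5 mM was incubated in human, rat or dog plasma at 37°C for up to 48 h, with PBS as control. Samples were mixed with methanol, centrifuged, and the intact compound was quantified by analytical reversed-phase (C18) HPLC.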

[4] = biological target: BCRP (Homo sapiens, UniProt Q9UNQ0); test: BCRP inhibition, membrane vesicles; type: in vitro ADME; conditions: 1, 5, 10, 50, and 100 μM
[5] = biological target: CAV1.2 (Homo sapiens, UniProt Q13936); test: SAFETYscan E/IC50 assay, CAV1.2; type: biochemical; conditions: concentration range 0.005 to 100 μM
In short: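 Contract-laboratory in vitro panel of 78 targets, run in agonist and/or antagonist modes under provider SOPs over 0.005 to 100 μM. Panel formats included enzyme fragment complementation, FLIPR-based cellular assays, kinase binding and enzymatic assays.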

[6] = Biodistribution in SD rats; type: in vivo, rat; conditions: for AUC(0–48h) / AUCINF / Cmax / Gd concentration in the brain: SD rat; for AUC(0–48h) / AUCINF / Cmax: 0.1 mmol/kg single IV, Gd by ICP-MS; for Gd concentration in the brain: 0.1 mmol/kg IV, ICP-MS (LLOQ 0.1 μg/g)
In short: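 Rats, 30 in total (3/sex/group), received a single IV injection of 0.1 mmol/kg. Blood and tissues were taken predose and at 10 and 30 min and 2, 6 and 48 h. Gd was measured by ICP-MS, and parameters came from noncompartmental analysis.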

[7] = tested on: SD rats; test: Single and repeated dose toxicity and toxicokinetics in SD rats; type: in vivo, rat; conditions: for NOAEL: SD rats; for accumulation ratio AUC0–24h (D14)/AUC0–24h (D1) of Gd: 14 days
In short: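 GLP study in SD rats aged 6–7 weeks (M 200–246 g, F 175–224 g). […] Clinical observation, organ weights and macro/microscopic histopathology were done. Plasma exposure (AUC0–24h, C0) was taken on D1 and D14, with accumulation ratio AUC0–24h(D14)/AUC0–24h(D1) of Gd.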

[8] = biological target: CYP1A2 (Homo sapiens, UniProt P05177); conditions: 0.01, 0.1, 1, 10, and 100 μM, pooled human liver microsomes 0.5 mg/mL
[9] = biological target: CYP3A4 (Homo sapiens, UniProt P08684); conditions: 0.01, 0.1, 1, 10, and 100 μM, pooled human liver microsomes 0.5 mg/mL
[10] = tested on: CYP1A2
[11] = tested on: CYP3A4; conditions: human primary hepatocytes, 1, 10, and 100 μM

Chain of BCRP (Q9UNQ0 whole entry): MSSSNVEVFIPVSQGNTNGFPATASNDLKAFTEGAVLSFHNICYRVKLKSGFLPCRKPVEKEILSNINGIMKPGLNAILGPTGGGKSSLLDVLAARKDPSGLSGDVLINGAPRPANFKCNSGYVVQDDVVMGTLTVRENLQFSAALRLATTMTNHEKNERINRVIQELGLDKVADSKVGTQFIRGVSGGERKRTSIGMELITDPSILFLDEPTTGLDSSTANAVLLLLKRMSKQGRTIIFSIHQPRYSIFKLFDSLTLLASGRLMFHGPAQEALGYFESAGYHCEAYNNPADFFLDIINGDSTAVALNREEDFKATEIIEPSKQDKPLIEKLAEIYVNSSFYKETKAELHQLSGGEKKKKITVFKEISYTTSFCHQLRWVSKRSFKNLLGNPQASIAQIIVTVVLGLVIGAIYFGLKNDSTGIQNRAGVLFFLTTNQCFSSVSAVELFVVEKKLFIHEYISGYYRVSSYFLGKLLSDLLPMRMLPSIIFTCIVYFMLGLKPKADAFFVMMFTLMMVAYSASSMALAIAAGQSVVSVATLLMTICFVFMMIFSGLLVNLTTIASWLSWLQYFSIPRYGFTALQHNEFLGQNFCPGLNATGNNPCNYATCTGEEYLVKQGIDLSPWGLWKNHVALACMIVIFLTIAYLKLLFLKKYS
Chain of CAV1.2 (P54289 957-1103): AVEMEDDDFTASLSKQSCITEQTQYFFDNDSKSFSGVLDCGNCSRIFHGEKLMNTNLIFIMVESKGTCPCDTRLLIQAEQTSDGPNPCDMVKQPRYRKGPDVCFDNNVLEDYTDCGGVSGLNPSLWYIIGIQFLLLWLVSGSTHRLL
Chain of CAV1.2 (Q08289 whole entry, further chain, the tested form may be a part): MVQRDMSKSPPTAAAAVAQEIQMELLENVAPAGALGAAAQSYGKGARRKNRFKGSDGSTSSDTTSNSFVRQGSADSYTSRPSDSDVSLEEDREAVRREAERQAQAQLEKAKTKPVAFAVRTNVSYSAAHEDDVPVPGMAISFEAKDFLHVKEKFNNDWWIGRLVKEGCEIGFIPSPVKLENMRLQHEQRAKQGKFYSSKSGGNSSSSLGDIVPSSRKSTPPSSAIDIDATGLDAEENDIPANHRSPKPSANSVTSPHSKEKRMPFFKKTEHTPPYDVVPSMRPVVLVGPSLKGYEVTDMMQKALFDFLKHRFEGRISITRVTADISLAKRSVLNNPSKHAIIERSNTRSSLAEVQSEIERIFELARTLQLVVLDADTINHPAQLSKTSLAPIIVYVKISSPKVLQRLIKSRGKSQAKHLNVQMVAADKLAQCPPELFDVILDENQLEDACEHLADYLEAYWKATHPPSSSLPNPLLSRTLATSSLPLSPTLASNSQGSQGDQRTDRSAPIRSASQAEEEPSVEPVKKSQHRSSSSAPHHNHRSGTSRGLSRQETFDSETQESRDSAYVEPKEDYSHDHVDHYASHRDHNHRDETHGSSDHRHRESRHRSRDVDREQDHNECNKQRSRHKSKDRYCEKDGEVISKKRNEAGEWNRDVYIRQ
Chain of CAV1.2 (Q13936 whole entry, the tested form may be a part): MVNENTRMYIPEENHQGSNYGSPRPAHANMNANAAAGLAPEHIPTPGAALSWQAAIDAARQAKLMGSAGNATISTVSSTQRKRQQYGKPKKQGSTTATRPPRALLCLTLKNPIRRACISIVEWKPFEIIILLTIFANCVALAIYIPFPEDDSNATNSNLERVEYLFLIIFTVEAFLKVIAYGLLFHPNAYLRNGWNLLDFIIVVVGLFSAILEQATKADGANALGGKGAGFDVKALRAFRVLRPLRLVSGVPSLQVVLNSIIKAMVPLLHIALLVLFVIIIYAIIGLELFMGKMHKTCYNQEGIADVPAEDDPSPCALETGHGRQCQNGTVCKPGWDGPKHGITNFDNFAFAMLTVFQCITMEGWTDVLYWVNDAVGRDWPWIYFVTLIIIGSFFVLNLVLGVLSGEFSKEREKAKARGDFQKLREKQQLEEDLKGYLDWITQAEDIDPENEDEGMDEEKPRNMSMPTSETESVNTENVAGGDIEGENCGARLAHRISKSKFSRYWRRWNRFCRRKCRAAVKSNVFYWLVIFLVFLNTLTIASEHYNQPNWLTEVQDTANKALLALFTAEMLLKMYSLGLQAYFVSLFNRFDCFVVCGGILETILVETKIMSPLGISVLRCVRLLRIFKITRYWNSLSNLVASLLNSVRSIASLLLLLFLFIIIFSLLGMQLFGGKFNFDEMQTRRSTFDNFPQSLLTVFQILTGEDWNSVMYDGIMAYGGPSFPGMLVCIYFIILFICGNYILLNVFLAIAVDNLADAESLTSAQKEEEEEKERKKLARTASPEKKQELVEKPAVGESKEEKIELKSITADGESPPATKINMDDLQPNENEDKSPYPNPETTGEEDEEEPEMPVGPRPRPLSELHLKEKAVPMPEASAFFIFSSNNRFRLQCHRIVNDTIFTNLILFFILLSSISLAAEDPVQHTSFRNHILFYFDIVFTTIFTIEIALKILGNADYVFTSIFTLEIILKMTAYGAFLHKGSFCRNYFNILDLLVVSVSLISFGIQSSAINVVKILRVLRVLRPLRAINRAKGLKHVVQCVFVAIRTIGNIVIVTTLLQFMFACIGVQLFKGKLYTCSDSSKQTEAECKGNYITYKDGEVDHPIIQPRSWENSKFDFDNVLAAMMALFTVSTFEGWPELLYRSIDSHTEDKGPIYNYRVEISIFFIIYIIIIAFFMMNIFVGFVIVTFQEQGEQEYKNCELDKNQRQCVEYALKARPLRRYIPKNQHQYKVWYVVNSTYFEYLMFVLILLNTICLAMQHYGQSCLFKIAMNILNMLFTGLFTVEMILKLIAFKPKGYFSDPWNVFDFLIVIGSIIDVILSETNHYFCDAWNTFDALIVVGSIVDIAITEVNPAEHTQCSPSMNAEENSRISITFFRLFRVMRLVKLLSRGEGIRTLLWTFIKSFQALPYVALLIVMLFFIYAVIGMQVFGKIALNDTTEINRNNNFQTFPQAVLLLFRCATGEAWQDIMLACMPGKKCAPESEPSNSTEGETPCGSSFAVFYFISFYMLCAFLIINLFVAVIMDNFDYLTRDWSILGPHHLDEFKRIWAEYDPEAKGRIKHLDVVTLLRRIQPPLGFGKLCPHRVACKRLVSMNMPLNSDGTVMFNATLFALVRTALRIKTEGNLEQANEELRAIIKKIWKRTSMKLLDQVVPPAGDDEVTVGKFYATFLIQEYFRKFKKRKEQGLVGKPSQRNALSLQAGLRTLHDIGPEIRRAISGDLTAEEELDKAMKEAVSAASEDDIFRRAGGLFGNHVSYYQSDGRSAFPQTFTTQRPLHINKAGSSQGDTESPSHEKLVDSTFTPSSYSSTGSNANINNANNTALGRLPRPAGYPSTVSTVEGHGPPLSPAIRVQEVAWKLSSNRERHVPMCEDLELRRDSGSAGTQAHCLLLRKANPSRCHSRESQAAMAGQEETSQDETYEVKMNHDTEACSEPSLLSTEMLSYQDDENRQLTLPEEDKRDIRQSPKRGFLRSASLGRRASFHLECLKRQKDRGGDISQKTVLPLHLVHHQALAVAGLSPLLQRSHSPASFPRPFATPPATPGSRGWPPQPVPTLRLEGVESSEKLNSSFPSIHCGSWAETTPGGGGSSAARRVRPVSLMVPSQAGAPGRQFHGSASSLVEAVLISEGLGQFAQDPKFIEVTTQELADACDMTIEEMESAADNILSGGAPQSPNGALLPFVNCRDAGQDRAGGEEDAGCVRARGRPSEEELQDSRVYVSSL
Chain of CAV1.2 (P54289 25-956): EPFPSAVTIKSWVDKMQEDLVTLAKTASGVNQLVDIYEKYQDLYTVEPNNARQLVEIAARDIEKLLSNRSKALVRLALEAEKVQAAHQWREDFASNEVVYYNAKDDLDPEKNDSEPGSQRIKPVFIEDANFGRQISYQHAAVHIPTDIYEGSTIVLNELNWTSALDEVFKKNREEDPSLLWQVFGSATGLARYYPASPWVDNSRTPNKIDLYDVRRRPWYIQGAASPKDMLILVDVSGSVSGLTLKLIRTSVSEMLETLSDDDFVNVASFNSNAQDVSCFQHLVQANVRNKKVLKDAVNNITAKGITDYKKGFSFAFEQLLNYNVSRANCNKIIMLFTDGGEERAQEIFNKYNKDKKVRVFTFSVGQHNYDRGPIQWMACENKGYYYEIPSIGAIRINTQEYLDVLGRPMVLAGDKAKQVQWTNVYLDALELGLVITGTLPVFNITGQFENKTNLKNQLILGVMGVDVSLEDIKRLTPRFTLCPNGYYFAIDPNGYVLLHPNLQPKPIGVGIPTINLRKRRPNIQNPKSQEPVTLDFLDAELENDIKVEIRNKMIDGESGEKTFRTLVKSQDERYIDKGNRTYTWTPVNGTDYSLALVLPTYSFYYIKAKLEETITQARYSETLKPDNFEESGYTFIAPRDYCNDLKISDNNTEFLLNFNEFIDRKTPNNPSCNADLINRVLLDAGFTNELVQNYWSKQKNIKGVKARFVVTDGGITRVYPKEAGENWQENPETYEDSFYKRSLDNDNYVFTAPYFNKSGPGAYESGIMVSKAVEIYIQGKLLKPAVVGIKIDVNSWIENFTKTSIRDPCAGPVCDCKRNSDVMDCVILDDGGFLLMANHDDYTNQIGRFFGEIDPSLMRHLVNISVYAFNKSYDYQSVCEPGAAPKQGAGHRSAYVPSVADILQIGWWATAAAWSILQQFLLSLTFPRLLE
Chain of EDB protein fragment (P02751 1271-1359 limits assumed): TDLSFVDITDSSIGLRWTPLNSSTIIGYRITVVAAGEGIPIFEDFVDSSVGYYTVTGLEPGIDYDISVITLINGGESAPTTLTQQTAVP

ZD2-N3-Gd(HP-DO3A) [MT218]
Kd [1]: 3.45 µM | binding ratio to plasma proteins ([2]; 50 μM): 28.44% | binding ratio to plasma proteins ([2]; 80 μM): 27.12% | binding ratio to plasma proteins ([2]; 110 μM): 25.68% | average remaining percentage of intact MT218 ([3]; 1 h): 89.19% | average remaining percentage of intact MT218 ([3]; 3 h): 71.45% | average remaining percentage of intact MT218 ([3]; 6 h): 47.81% | average remaining percentage of intact MT218 ([3]; 28 h): 11.23% | average remaining percentage of intact MT218 ([3]; 48 h): 5.38% | enzymatic degradation half-life (t1/2) [3]: 5.85 h | inhibition of BCRP transporter activity [4]: no inhibition potential | inhibition rate [5]: 15.58% | AUC(0–48h) ([6]; Brain): 0.86 µg·h/g | AUCINF ([6]; Brain): 0.87 µg·h/g | Cmax ([6]; Brain): 1.10 µg/g | AUC(0–48h) ([6]; Fat): 3.18 µg·h/g | AUCINF ([6]; Fat): 3.23 µg·h/g | Cmax ([6]; Fat): 4.07 µg/g | AUC(0–48h) ([6]; Gonads): 11.78 µg·h/g | AUCINF ([6]; Gonads): 17.48 µg·h/g | Cmax ([6]; Gonads): 7.22 µg/g | AUC(0–48h) ([6]; Heart): 7.15 µg·h/g | AUCINF ([6]; Heart): 7.56 µg·h/g | Cmax ([6]; Heart): 7.54 µg/g | AUC(0–48h) ([6]; Kidney): 481.54 µg·h/g | AUCINF ([6]; Kidney): 2936.07 µg·h/g | Cmax ([6]; Kidney): 74.89 µg/g | AUC(0–48h) ([6]; Liver): 17.22 µg·h/g | AUCINF ([6]; Liver): 27.86 µg·h/g | Cmax ([6]; Liver): 4.73 µg/g | AUC(0–48h) ([6]; Lung): 17.81 µg·h/g | AUCINF ([6]; Lung): 19.50 µg·h/g | Cmax ([6]; Lung): 14.28 µg/g | AUC(0–48h) ([6]; Lymph nodes): 27.63 µg·h/g | AUCINF ([6]; Lymph nodes): 51.39 µg·h/g | Cmax ([6]; Lymph nodes): 12.53 µg/g | AUC(0–48h) ([6]; Muscle): 4.27 µg·h/g | AUCINF ([6]; Muscle): 4.29 µg·h/g | Cmax ([6]; Muscle): 5.51 µg/g | AUC(0–48h) ([6]; Plasma): 34.06 µg·h/mL | AUCINF ([6]; Plasma): 34.18 µg·h/mL | Cmax ([6]; Plasma): 44.96 µg/mL | AUC(0–48h) ([6]; Prostate): 12.05 µg·h/g | AUCINF ([6]; Prostate): 13.12 µg·h/g | Cmax ([6]; Prostate): 6.05 µg/g | Gd concentration in the brain ([6]; 2 hours post-injection): reached LLOQ | Gd concentration in the brain ([6]; 6 hours post-injection): No detectable Gd deposition; also recorded: undetectable | AUC(0–48h) ([6]; Skeleton): 11.83 µg·h/g | AUCINF ([6]; Skeleton): 12.16 µg·h/g | Cmax ([6]; Skeleton): 4.58 µg/g | AUC(0–48h) ([6]; Skin): 28.54 µg·h/g | AUCINF ([6]; Skin): 30.96 µg·h/g | Cmax ([6]; Skin): 17.21 µg/g | AUC(0–48h) ([6]; Small intestine): 13.99 µg·h/g | AUCINF ([6]; Small intestine): 19.76 µg·h/g | Cmax ([6]; Small intestine): 6.44 µg/g | AUC(0–48h) ([6]; Spleen): 15.18 µg·h/g | AUCINF ([6]; Spleen): 35.21 µg·h/g | Cmax ([6]; Spleen): 4.14 µg/g | AUC(0–48h) ([6]; Stomach): 12.99 µg·h/g | AUCINF ([6]; Stomach): 15.13 µg·h/g | Cmax ([6]; Stomach): 10.87 µg/g | Gd concentration in the tested tissues besides the kidneys ([6]; rats, biodistribution study, level to which it decreased, time not given): ≤ 1.0 µg/g | NOAEL ([7]; repeated daily IV dose for 14 days): 0.46 mmol/kg/day | NOAEL ([7]; single IV dose): 1.39 mmol/kg | accumulation ratio AUC0–24h (D14)/AUC0–24h (D1) of Gd ([7]; female rats, high dose 1.39 mmol/kg/d IV): 1.22 | accumulation ratio AUC0–24h (D14)/AUC0–24h (D1) of Gd ([7]; female rats, low dose 0.15 mmol/kg/d IV): 1.41 | accumulation ratio AUC0–24h (D14)/AUC0–24h (D1) of Gd ([7]; female rats, medium dose 0.46 mmol/kg/d IV): 1.61 | accumulation ratio AUC0–24h (D14)/AUC0–24h (D1) of Gd ([7]; male rats, high dose 1.39 mmol/kg/d IV): 1.31 | accumulation ratio AUC0–24h (D14)/AUC0–24h (D1) of Gd ([7]; male rats, low dose 0.15 mmol/kg/d IV): 1.52 | accumulation ratio AUC0–24h (D14)/AUC0–24h (D1) of Gd ([7]; male rats, medium dose 0.46 mmol/kg/d IV): 1.49 | mortality or moribundity ([7]; rats, any dose group, up to 1.39 mmol/kg/d): no mortality or morbidity; also recorded: No mortality or moribundity | clinical observations (body weight, food consumption, temperature, ophthalmoscopy, hematology, coagulation, clinical chemistry, urinalysis) ([7]; rats, any dose level): No MT218-related changes | pathological findings ([7]; rats, low and medium repeated-dosing groups (0.15, 0.46 mmol/kg/d)): No such abnormality | pathological findings ([7]; rats, single dose 1.39 mmol/kg): no MT218-related macroscopic and microscopic abnormality | inhibition of CYP1A2 activity [8]: did not inhibit | inhibition of CYP3A4 activity [9]: did not inhibit | mRNA expression level of CYP1A2 vs vehicle controls ([10]; 100 μM, human hepatocytes, 1 of the 3 lots of cells): 2.10 fold | induction on enzyme activity of CYP1A2 ([10]; human primary hepatocytes, 1, 10, and 100 μM): no induction | induction of mRNA expression of CYP3A4 [11]: did not induce | induction on enzyme activity of CYP3A4 [11]: no induction
